In brackets after ≈: the same amount, converted by molar mass.
Legend:
Format in all cases: functional
[1] = tested on: Candida albicans; test: Antifungal activity against Candida albicans after 24 hrs
Procedure, shortened: (§1)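 Candida yeasts were tested by NCCLS microdilution in RPMI 1640 buffered with 0.165 M MOPS and incubated at 35 °C. Compounds were dissolved in DMSO and serially diluted in medium. Isolates came from ATCC or the clinic. The MIC was read at 24 h as the lowest concentration achieving ≥80% growth inhibition versus the control.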

[2] = tested on: Trichophyton rubrum; test: Antifungal activity against Trichophyton rubrum
Procedure, shortened: (§2)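 Dermatophytes were tested by NCCLS serial dilution in RPMI 1640 with 0.165 M MOPS and incubated at 28 °C. Compounds were dissolved in DMSO and diluted in medium. Strains came from ATCC or clinical isolates. The MIC was read at 7 d as the lowest concentration reducing turbidity by ≥80% relative to the drug-free control.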

[3] = tested on: Candida parapsilosis; test: Antifungal activity against Candida parapsilosis after 24 hrs; settings: Lodderomyces parapsilosis; procedure, shortened: as §1
[4] = tested on: Cryptococcus neoformans; test: Antifungal activity against Cryptococcus neoformans after 72 hrs
Procedure, shortened: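 Cryptococcus neoformans was tested by NCCLS serial dilution in MOPS-buffered (0.165 M) RPMI 1640 at 35 °C. Compounds were dissolved in DMSO and diluted in medium. The MIC was read at 72 h as the lowest concentration giving turbidity inhibition of ≥80% relative to the growth control.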

[5] = tested on: Fonsecaea compacta; test: Antifungal activity against Fonsecaea compacta
Procedure, shortened: (§3)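 NCCLS broth serial dilution in RPMI 1640 buffered with 0.165 M MOPS. Compounds were dissolved in DMSO and serially diluted in medium. Strains came from ATCC or clinical isolates. The growth MIC for filamentous fungi was read at 7 d, taken as the lowest concentration giving ≥80% turbidity inhibition versus the growth control.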

[6] = tested on: Microsporum; test: Antifungal activity against Microsporum gypseum; procedure, shortened: as §2
[7] = tested on: Aspergillus fumigatus; test: Antifungal activity against Aspergillus fumigatus; procedure, shortened: as §3

Compound | MIC [1] [µM] | MIC [2] [µM] | MIC [3] [µM] | MIC [4] [µM] | MIC [5] [µM] | MIC [6] [µM] | MIC [7] [µM]
CCCCNC1CCc2c(O)cccc2C1 (centres undefined) | > 64 | 64 (≈ 14 µg/mL) | > 64 | > 64 | 64 (≈ 14 µg/mL) | > 64 | > 64
COc1ccc2c(c1)CCC(Nc1ccc(Cl)cc1)C2 (centres undefined) | > 64 | 1 (≈ 0.288 µg/mL) | > 64 | > 64 | > 64 | 16 (≈ 4.6 µg/mL) | > 64
CCCCCCCCCCCCNC1CCc2cc(O)ccc2C1 (centres undefined) | 1 (≈ 0.332 µg/mL) | 2 (≈ 0.663 µg/mL) | 8 (≈ 2.65 µg/mL) | 2 (≈ 0.663 µg/mL) | 4 (≈ 1.33 µg/mL) | 8 (≈ 2.65 µg/mL) | > 64
COc1cccc2c1CC(Nc1ccc(Cl)cc1)CC2 (centres undefined) | > 64 | > 64 | > 64 | > 64 | > 64 | 32 (≈ 9.21 µg/mL) | > 64
COc1cccc2c1CCC(Nc1ccc(Cl)cc1)C2 (centres undefined) | > 64 | 2 (≈ 0.576 µg/mL) | > 64 | > 64 | > 64 | 16 (≈ 4.6 µg/mL) | > 64
CCCCCCCCCCCCCCNC1CCc2c(O)cccc2C1 (centres undefined) | 8 (≈ 2.88 µg/mL) | 0.5 (≈ 0.18 µg/mL) | > 64 | 8 (≈ 2.88 µg/mL) | > 64 | 4 (≈ 1.44 µg/mL) | > 64
CCCCCCCCCCCCNC1CCc2c(O)cccc2C1 (centres undefined) | 4 (≈ 1.33 µg/mL) | 32 (≈ 10.6 µg/mL) | > 64 | > 64 | > 64 | 2 (≈ 0.663 µg/mL) | > 64
CCCCCCCCNC1CCc2c(O)cccc2C1 (centres undefined) | 8 (≈ 2.2 µg/mL) | 4 (≈ 1.1 µg/mL) | 64 (≈ 17.6 µg/mL) | 32 (≈ 8.81 µg/mL) | 8 (≈ 2.2 µg/mL) | 8 (≈ 2.2 µg/mL) | > 64
COc1ccc(NC2CCc3cccc(O)c3C2)cc1 (centres undefined) | > 64 | 2 (≈ 0.539 µg/mL) | > 64 | > 64 | > 64 | 16 (≈ 4.31 µg/mL) | > 64
CCCCCCCCCCCCCCCCCCNC1CCc2ccc(O)cc2C1 (centres undefined) | 16 (≈ 6.65 µg/mL) | 2 (≈ 0.831 µg/mL) | > 64 | > 64 | 64 (≈ 26.6 µg/mL) | > 64 | > 64
CCCCCCCCCCCCCCNC1CCc2c(cccc2OC)C1 (centres undefined) | > 64 | 8 (≈ 2.99 µg/mL) | > 64 | 32 (≈ 12 µg/mL) | 64 (≈ 23.9 µg/mL) | > 64 | > 64
COc1cccc2c1CC(N)CC2 (centres undefined) | > 64 | 64 (≈ 11.3 µg/mL) | > 64 | > 64 | > 64 | > 64 | > 64
CCCCCCCCCCCCCCNC1CCc2cc(O)ccc2C1 (centres undefined) | 2 (≈ 0.719 µg/mL) | 0.5 (≈ 0.18 µg/mL) | 32 (≈ 11.5 µg/mL) | > 4 | > 64 | 2 (≈ 0.719 µg/mL) | > 64
COc1ccc2c(c1)CC(NCc1ccccc1)CC2 (centres undefined) | 64 (≈ 17.1 µg/mL) | 4 (≈ 1.07 µg/mL) | > 64 | > 64 | > 64 | > 64 | > 64
CCCCNC1CCc2cc(O)ccc2C1 (centres undefined) | > 64 | 64 (≈ 14 µg/mL) | > 64 | > 64 | > 64 | > 64 | > 64
COc1cccc2c1CC(Nc1ccccc1)CC2 (centres undefined) | > 64 | 4 (≈ 1.01 µg/mL) | > 64 | > 64 | > 64 | 32 (≈ 8.11 µg/mL) | > 64
COc1cccc2c1CCC(N)C2 (centres undefined) | > 64 | 8 (≈ 1.42 µg/mL) | > 64 | > 64 | 64 (≈ 11.3 µg/mL) | > 64 | > 64
COc1ccc(NC2CCc3cc(O)ccc3C2)cc1 (centres undefined) | > 64 | 0.5 (≈ 0.135 µg/mL) | 64 (≈ 17.2 µg/mL) | 64 (≈ 17.2 µg/mL) | > 64 | 16 (≈ 4.31 µg/mL) | > 64
Oc1ccc2c(c1)CCC(Nc1ccccc1)C2 (centres undefined) | 64 (≈ 15.3 µg/mL) | 8 (≈ 1.91 µg/mL) | 64 (≈ 15.3 µg/mL) | 64 (≈ 15.3 µg/mL) | 64 (≈ 15.3 µg/mL) | 32 (≈ 7.66 µg/mL) | > 64
CCCCCCCCCCCCCCCCCCNC1CCc2cc(O)ccc2C1 (centres undefined) | 32 (≈ 13.3 µg/mL) | 8 (≈ 3.33 µg/mL) | > 64 | > 64 | > 64 | 64 (≈ 26.6 µg/mL) | > 64
CCCCCCCCCCCCCCCCCCNC1CCc2c(cccc2OC)C1 (centres undefined) | > 64 | 32 (≈ 13.8 µg/mL) | > 64 | > 64 | 64 (≈ 27.5 µg/mL) | 16 (≈ 6.88 µg/mL) | > 64
CCCCCCCCCCCCCCNC1CCc2cccc(O)c2C1 (centres undefined) | 16 (≈ 5.75 µg/mL) | 0.125 (≈ 0.0449 µg/mL) | 64 (≈ 23 µg/mL) | 32 (≈ 11.5 µg/mL) | 16 (≈ 5.75 µg/mL) | 4 (≈ 1.44 µg/mL) | 16 (≈ 5.75 µg/mL)
